Experiment [1] relates to Mycobacterium tuberculosis. Put plainly: Inhibition of Mycobacterium tuberculosis fumarate hydratase expressed in Escherichia coli BL21(DE3) at 50 uM using fumaric acid as substrate preincubated for 5 mins followed by substrate addition incubated for 2 mins and measured at 24 secs interval for 10 mins by spectrometric method relative to control. Summed up: (§1)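 Coupled assay: Mtb fumarase (33.3 nM) with citrate synthase, malate dehydrogenase, acetyl-CoA (267 µM) and NAD+ (200 µM) in 250 mM Tris pH 8.0, 5 mM MgCl2. Ligand in DMSO pre-equilibrated 5 min at 25 °C, then fumaric acid added. A340 read every 24 s over 10 min. Slope corrected by no-substrate control and normalised to uninhibited control.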

Experiment [2] relates to Mycobacterium tuberculosis. Put plainly: Antimycobacterial activity against Mycobacterium tuberculosis H37Rv assessed as reduction in bacterial growth incubated for 2 week in 7H9/ADC media by 2-fold serial dilution method. The class given is functional. As to conditions: for MIC: 336 h. Summed up: (§2)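 H37Rv grown in the test medium to OD 0.2–0.4, diluted to OD 0.0002 and added 1:1 to a two-fold serial dilution series of compound. Plates incubated 37 °C for two weeks, then MIC determined.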

In experiment [3] the test system is Mycobacterium tuberculosis. Put plainly: Antimycobacterial activity against Mycobacterium tuberculosis H37Rv assessed as reduction in bacterial growth incubated for 2 weeks in 7H9/glucose media by 2-fold serial dilution method. The class given is functional. Conditions: for MIC: 336 h. The method in brief: as §2
Experiment [4] has as its system Mycobacterium tuberculosis. Nature of the experiment: Antimycobacterial activity against Mycobacterium tuberculosis H37Rv assessed as reduction in bacterial growth incubated for 2 weeks in 7H9/DPPC media by 2-fold serial dilution method. The experiment is classed as functional. Conditions: for MIC: 336 h. The method in brief: as §2
Experiment [5] deals with Mycobacterium tuberculosis. Nature of the experiment: Antimycobacterial activity against Mycobacterium tuberculosis H37Rv assessed as reduction in bacterial growth incubated for 2 weeks in GAST-Fe media by 2-fold serial dilution method. The class given is functional. Conditions: for MIC: 336 h. Summed up:
as §2

Experiment [6] is described as follows: Inhibition of Mycobacterium tuberculosis fumarate hydratase expressed in Escherichia coli BL21(DE3) using fumaric acid as substrate preincubated for 5 mins followed by substrate addition incubated for 2 mins and measured at 24 secs interval for 10 mins by spectrometric method. Summed up:
as §1

The test system of experiment [7] is Mycobacterium tuberculosis. Nature of the experiment: Binding affinity to Mycobacterium tuberculosis fumarate hydratase expressed in Escherichia coli BL21(DE3) assessed as change in melting temperature at 5 mM by Sypro orange dye based differential scanning fluorimetry.
Experiment [8] relates to Mycobacterium tuberculosis. Nature of the experiment: Inhibition of Mycobacterium tuberculosis fumarate hydratase expressed in Escherichia coli BL21(DE3) at 100 to […] using fumaric acid as substrate preincubated for 5 mins followed by substrate addition incubated for 2 mins and measured at 24 secs interval for 10 mins by spectrometric method. Summed up: as §1
A short description of experiment [9]: Inhibition of N-terminal His6-tagged Mycobacterium tuberculosis fumarate hydratase expressed in Escherichia coli BL21(DE3) using fumaric acid as substrate preincubated for 10 mins followed by substrate addition and measured immediately by fluorescence-based HTS assay.
Experiment [10] has as its system Mycobacterium tuberculosis. Put plainly: Antimycobacterial activity against Mycobacterium tuberculosis H37Rv assessed as growth inhibition at 250 uM supplemented with fresh medium containing compound for every 3 days for 7 days relative to control. The class given is functional.
In experiment [11] the test system is Mycobacterium tuberculosis. Nature of the experiment: Binding affinity to Mycobacterium tuberculosis fumarate hydratase expressed in Escherichia coli BL21(DE3) assessed as change in melting temperature at 0.625 mM by Sypro orange dye based differential scanning fluorimetry.

The structures appear in SMILES notation. Converted amounts (≈) assume the structure as drawn. The source made the active and inactive calls. No cut-off for these calls is given here.

`COc1ccc(S(=O)(=O)N2CCCCCC2)cc1NC(=O)Cc1coc2ccccc12`: the inhibition – broadly, the percentage by which the read-out fell short of the control – in experiment [1] was less than 10%. The MIC (as a rule, the lowest concentration found to suppress growth) in [2] was greater than 100 µM; in experiment [3], 9.4 µM (≈ 4.16 µg/mL); in [4], 6.3 µM (≈ 2.79 µg/mL); in [5], greater than 100 µM.

`COc1ccc(S(=O)(=O)N2CCSCC2)cc1NC(=O)Cc1n[nH]c(=O)c2ccccc12`: the outcome in [2], in experiment [3], in [4] and in experiment [5] was inactive. In addition, the IC50 – broadly, the concentration that gives 50% inhibition – in [6] is 4.7 µM.

In the case of `COc1ccc(S(=O)(=O)N2CCc3cc(OC)c(OC)cc3C2)cc1NC(=O)Cc1n[nH]c(=O)c2ccccc12`, the outcome in [2], in experiment [3], in experiment [4] and in experiment [5] was inactive. Besides, in experiment [6], the half-maximal inhibitory concentration (IC50) turned out to be 3.4 µM.

On to `COc1ccc(S(=O)(=O)N2CCCCC2)cc1NC(=O)Cc1n[nH]c(=O)c2ccccc12`, for which the outcome in experiment [2], in [3], in [4] and in experiment [5] was inactive. Moreover, the IC50 in experiment [6] was 4.4 µM.

With `COc1ccc(S(=O)(=O)N2CCc3ccccc3CC2)cc1NC(=O)Cc1n[nH]c(=O)c2ccccc12`, the outcome in [2], in [3], in experiment [4] and in [5] was inactive. In addition, the half-inhibitory concentration (IC50) in experiment [6] was 0.67 µM.

Regarding `COc1ccc(S(=O)(=O)N2CCN(C)CC2)cc1NC(=O)Cc1n[nH]c(=O)c2ccccc12`, the result in experiment [2], in experiment [3], in [4] and in experiment [5] was inactive. In experiment [6], this compound had a half-maximal inhibitory concentration (IC50) of 38 µM.

Take `CC(=O)Nc1cccc(S(=O)(=O)N2CCCCCC2)c1`: in experiment [7], the ΔTm (as a rule, the change in melting temperature against a reference sample) was -0.4 °C. Besides, the inhibition result in experiment [8] was “inactive”.

Consider `COc1ccc(S(=O)(=O)N2CCCCCC2)cc1N`, for which the ΔTm in experiment [7] is -0.7 °C. For the same compound, in experiment [8], the inhibition result was “inactive”.

Turning to `COc1ccccc1NC(=O)Cc1n[nH]c(=O)c2ccccc12`, in experiment [7], the ΔTm was -0.4 °C. Further, in experiment [8], the inhibition result is “inactive”.

Turning to `COc1ccc(S(=O)(=O)N2CCS(=O)(=O)CC2)cc1NC(=O)Cc1n[nH]c(=O)c2ccccc12`, the result in [2], in experiment [3], in experiment [4] and in experiment [5] was inactive. In [6], the IC50 amounted to 13 µM.

For the compound `COc1ccc(S(=O)(=O)N2CCCCCC2)cc1NC(=O)Cn1cnc2ccccc21`, the inhibition in [1] is less than 10%.

Turning to `COc1ccc2c(c1)CCN(S(=O)(=O)c1ccc(OC)c(NC(=O)Cc3n[nH]c(=O)c4ccccc34)c1)CC2`, the outcome in [2], in [3], in [4] and in experiment [5] was inactive. The compound further yielded a concentration for half-maximal inhibition (IC50) in experiment [6] of 0.67 µM.

As for `O=C(Cc1nnc(O)c2ccccc12)Nc1cccc(S(=O)(=O)N2CCCCCC2)c1`, in experiment [1], the inhibition amounted to 16%.

Regarding `COc1ccc(C(=O)N2CCCCCC2)cc1NC(=O)Cc1n[nH]c(=O)c2ccccc12`, the inhibition in experiment [1] came to 14%.

As for `Nc1cc(S(=O)(=O)N2CCCCCC2)ccc1O`, the thermal shift (ΔTm) in experiment [7] was -1.6 °C. The inhibition result in experiment [8] is “inactive”.

Turning to `COc1ccc(S(=O)(=O)N2CCCCCC2)cc1NC(=O)Cc1nnc(O)c2ccccc12`, in experiment [1], the inhibition was greater than 90%. In addition, the minimal inhibitory concentration (MIC) in experiment [2], in experiment [3], in experiment [4] and in [5] was greater than 100 µM each time. Further, the IC50 in experiment [6] was determined as 2 µM; in experiment [9], 2.5 µM. Further, the “growth inhibition (GI)” value in experiment [10] is reported as 65%. In addition, the ΔTm in [11] was found to be 3.9 °C.

For `COc1ccc(S(=O)(=O)N2CCCCCC2)cc1NC(C)=O`, in [7], the thermal shift (ΔTm) is -0.6 °C. Besides, in experiment [8], the inhibition result was “inactive”.

Turning to `CCOC(=O)Cc1nnc(O)c2ccccc12`, the ΔTm in [7] is -0.6 °C. The inhibition entry in [8] is “inactive”.

For the compound `Cc1ccc(S(=O)(=O)N2CCCCCC2)cc1NC(=O)Cc1n[nH]c(=O)c2ccccc12`, in experiment [1], the inhibition is less than 10%.

For the compound `COc1ccc(S(=O)(=O)N2CCCCCCC2)cc1NC(=O)Cc1n[nH]c(=O)c2ccccc12`, the MIC in [2] is greater than 100 µM; in [3], 25 µM (≈ 12.1 µg/mL); in [4], 19 µM (≈ 9.21 µg/mL); in experiment [5], greater than 100 µM. Besides, in experiment [6], 4 µM corresponded to half-maximal inhibition (IC50).

Turning to `CNS(=O)(=O)c1ccc(OC)c(NC(C)=O)c1`, the ΔTm in experiment [7] is -0.4 °C. For the same compound, in experiment [8], the inhibition result was “inactive”.

In the case of `COc1ccc(S(=O)(=O)N2CCc3ccccc3C2)cc1NC(=O)Cc1n[nH]c(=O)c2ccccc12`, the result in [2], in experiment [3], in experiment [4] and in experiment [5] was inactive. Further, the concentration for half-maximal inhibition (IC50) in [6] was 2.2 µM.

As for `COc1ccc(S(=O)(=O)N2CCOCC2)cc1NC(=O)Cc1n[nH]c(=O)c2ccccc12`, the result in experiment [2], in [3], in experiment [4] and in [5] was inactive. In experiment [6], the IC50 is 12 µM.

In experiment [6], `CNS(=O)(=O)c1ccc(OC)c(NC(=O)Cc2n[nH]c(=O)c3ccccc23)c1` returned a 50% inhibitory concentration (IC50) of 57 µM.

Regarding `COc1ccc(S(=O)(=O)N2CCCCCC2)cc1NC(=O)Cc1noc2ccccc12`, the inhibition in experiment [1] was less than 10%.

`COc1ccc(S(=O)(=O)N2CCCCCC2)cc1NC(=O)Cc1c[nH]c2ccccc12` yielded an inhibition in [1] of 27%. For the same compound, the MIC in experiment [2] was greater than 100 µM; in experiment [3], 100 µM (≈ 44.2 µg/mL); in [4], 9.4 µM (≈ 4.15 µg/mL); in [5], greater than 100 µM.

The compound `COc1ccc(S(=O)(=O)N2CC3CC(C2)c2ccccc23)cc1NC(=O)Cc1n[nH]c(=O)c2ccccc12` displayed an inhibition in experiment [1] of 44%.

`COc1ccc(S(=O)(=O)N2CCCCCC2)cc1`: the shift in melting temperature (ΔTm) in [7] was determined as 0.1 °C. In addition, the inhibition result in experiment [8] was “inactive”.

Regarding `Nc1cccc(S(=O)(=O)N2CCCCCC2)c1`, the shift in melting temperature (ΔTm) in experiment [7] is -1.2 °C. Besides, in [8], the inhibition entry is “inactive”.

As to `COc1ccc(S(=O)(=O)Nc2ccccc2)cc1NC(=O)Cc1n[nH]c(=O)c2ccccc12`, the result in experiment [2], in experiment [3], in experiment [4] and in [5] was inactive. This compound returned an IC50 in [6] of 17 µM.

Take `O=C(O)Cc1nnc(O)c2ccccc12`: the thermal shift (ΔTm) in experiment [7] was -0.4 °C. The inhibition entry in [8] was “inactive”.

`COc1ccc2[nH]cc(CC(=O)Nc3cc(S(=O)(=O)N4CCCCCC4)ccc3OC)c2c1` gave an inhibition in experiment [1] of 38%. Also, the MIC in experiment [2] was greater than 100 µM; in experiment [3], greater than 100 µM; in experiment [4], 12.5 µM (≈ 5.89 µg/mL); in experiment [5], greater than 100 µM.

On to `COc1ccc(S(=O)(=O)N2CCCCCC2)cc1NC(=O)Cc1cccc2ccccc12`, for which, in [1], the inhibition is 21%. In addition, the outcome in [2], in experiment [3], in [4] and in experiment [5] was inactive.

In turn, `COc1ccc(S(=O)(=O)NCc2ccccc2)cc1NC(=O)Cc1n[nH]c(=O)c2ccccc12` showed an inhibition in [1] of 53%.

In experiment [1], `COc1ccc(S(=O)(=O)N2CCCCCC2)cc1NC(=O)Cc1ccncc1` registered an inhibition of less than 10%. The outcome in experiment [2], in experiment [3], in [4] and in [5] was inactive.

Regarding `COc1ccc(S(=O)(=O)N2CCCCCC2)cc1NC(=O)CCc1c[nH]c2ccccc12`, the inhibition in experiment [1] is 12%. The minimal inhibitory concentration (MIC) in [2] was greater than 100 µM; in experiment [3], 25 µM (≈ 11.4 µg/mL); in [4], 9.4 µM (≈ 4.28 µg/mL); in experiment [5] it was greater than 100 µM.

`COc1ccc(S(=O)(=O)N2CCCCCC2)cc1NC(=O)Cc1ccnc2ccccc12` gave an inhibition in experiment [1] of 86%. Also, the result in experiment [2], in experiment [3], in experiment [4] and in [5] was inactive. In experiment [6], this compound displayed a half-inhibitory concentration (IC50) of 4.1 µM.

Source of the values: ChEMBL document CHEMBL4414584, “Targeting of Fumarate Hydratase from Mycobacterium tuberculosis Using Allosteric Inhibitors with a Dimeric-Binding Mode” (J Med Chem, 2019).
